Assay results gathered from unrelated publications.
Read-out: metabolic stability

CCCN(C)Cc1cc(-c2[nH]c3cccc(F)c3c(=O)c2C)ccc1Cc1ccc(OC(F)(F)F)cc1 — scaled CLint (mouse; liver microsomes): 1570 mL/min/kg
Cc1ccc(-c2nc3ccccc3s2)cc1NC(=O)c1cc([N+](=O)[O-])c(N2CCN(C)CC2)cc1Cl — scaled CLint (CD-1 mouse; liver microsomes; 1 µM; 1 h; pH 7.4): 105 mL/min/kg
O=c1ccc2ccc(O)cc2o1 — scaled CLint (mouse; liver S9; 2 µM; pH 7.4): 2120 mL/min/kg
Cc1cc(NC(=O)Cc2ccc(F)c(C#N)c2)n(CC2CCCCC2)n1 — scaled CLint (mouse; liver microsomes): 2970 mL/min/kg
Cc1ccc(F)c2cc(C(=O)N[C@@H]3CCC[C@H](N4CCN(S(C)(=O)=O)CC4)C3)[nH]c12 — scaled CLint (mouse; hepatocytes; 0.5 µM; 1 h): 328 mL/min/kg
CN[C@@H]1CCN(c2ccc(Nc3cc(NC4CC4)n4ncc(C#N)c4n3)cc2NC(C)=O)C1 — scaled CLint (male CD-1 mouse; hepatocytes; 1 µM; serum-free): 126 mL/min/kg
O=C(Nc1cncc(-c2nc3ccccc3o2)c1)c1ccc(N2CCNCC2)c([N+](=O)[O-])c1 — scaled CLint (CD-1 mouse; liver microsomes; 1 µM; 1 h; pH 7.4): 10 mL/min/kg
COc1cc(C2Oc3cc([C@H]4Oc5cc(O)cc(O)c5C(=O)[C@@H]4O)ccc3OC2CO)ccc1O (stereo partly drawn) — scaled CLint (mouse; liver microsomes; 1 µM): 66.5 mL/min/kg
CC(=O)Nc1cc(Nc2cc(NC3CC3)n3ncc(C#N)c3n2)ccc1N(C)C[C@@H]1CCCN1 — scaled CLint (male CD-1 mouse; hepatocytes; 1 µM; serum-free): 171 mL/min/kg
Cc1cc(Cl)c(Cl)cc1NC(=O)c1ccc(N2CCNCC2)c([N+](=O)[O-])c1 — scaled CLint (CD-1 mouse; liver microsomes; 1 µM; 1 h; pH 7.4): 21 mL/min/kg
CCOc1c(O)cc(Br)c2c1CN1CCc3cc(OCC(F)F)c(O)cc3[C@@H]1C2 — scaled CLint (mouse; liver S9; 2 µM; pH 7.4): 1040 mL/min/kg
Cc1ccc(F)c2cc(C(=O)N[C@@H]3CCC[C@H](c4ccncc4)C3)[nH]c12 — scaled CLint (mouse; hepatocytes; 0.5 µM; 1 h): 399 mL/min/kg
Cc1ccc(-c2nc3ccccc3s2)cc1NC(=O)c1cc([N+](=O)[O-])c(F)cc1F — scaled CLint (CD-1 mouse; liver microsomes; 1 µM; 1 h; pH 7.4): 52 mL/min/kg
Cc1ccc(F)c2cc(C(=O)N[C@@H]3CCC[C@H](N4CCN(C)C(=O)C4)C3)[nH]c12 — scaled CLint (mouse; hepatocytes; 0.5 µM; 1 h): 164 mL/min/kg
O=C(c1ccc(F)cc1)C1CCN(CCn2c(=O)[nH]c3ccccc3c2=O)CC1 — scaled CLint (mouse; liver microsomes): 376 mL/min/kg
